{
  "source": "paper PMC8712509",
  "about": "(International Journal of Nanomedicine, 2021)",
  "key": {"SGC-7901 cells": {"test_system": "SGC-7901 cells", "experiment": "Cytotoxicity assay", "format": "cell-based, Human", "conditions": "SGC-7901, MTT, n=3", "method_in_brief": "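SGC-7901 cells were grown in RPMI-1640 with 10% FBS, 1% penicillin and 1% streptomycin at 37°C, 5% CO2. Log-phase cells were seeded in triplicate at 1.0×10^4 cells/well overnight. Free drug or liposomal test formulations (1.0–100.0 µg/mL drug) were added for 24, 48 or 72 h. MTT (5.0 mg/mL stock) was added for 4 h, then DMSO, and OD read at 490 nm. IC50 was derived from viability.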"}, "[1]": {"experiment": "Pharmacokinetics in plasma", "format": "in vivo", "conditions": "ICR mice, single 10.0 mg/kg iv"}, "[2]": {"experiment": "Biodistribution in major organs", "format": "in vivo", "conditions": "ICR mice, single 10.0 mg/kg iv"}},
  "data": [
    {"molecule": "O=C1[O][Pt]2([NH][C@@H]3CCCC[C@H]3[NH]2)[O]C1=O", "note": "(relative stereo) [OXA, (1R-trans)-(1,2-cyclohexanediamine-N,N’)[oxalic acid (2-)-O,O’] platinum]", "values": [
      {"measurement": "IC50", "setting": "SGC-7901 cells; 48 h", "value": "15.87 ± 0.27", "unit": "µg/mL"},
      {"measurement": "IC50", "setting": "SGC-7901 cells; 72 h", "value": "14.17 ± 0.14", "unit": "µg/mL"},
      {"measurement": "last time at which OXA was detectable in plasma (undetectable after)", "setting": "[1]", "value": 8, "unit": "h"},
      {"measurement": "plasma concentration of OXA", "setting": "[1]; 0.08 h", "value": "28590 ± 920", "unit": "ng/mL"},
      {"measurement": "plasma concentration of OXA", "setting": "[1]; 0.17 h", "value": "25030 ± 320", "unit": "ng/mL"},
      {"measurement": "plasma concentration of OXA", "setting": "[1]; 0.50 h", "value": "4490 ± 350", "unit": "ng/mL"},
      {"measurement": "plasma concentration of OXA", "setting": "[1]; 1 h", "value": "3200 ± 100", "unit": "ng/mL"},
      {"measurement": "plasma concentration of OXA", "setting": "[1]; 2 h", "value": "2860 ± 240", "unit": "ng/mL"},
      {"measurement": "plasma concentration of OXA", "setting": "[1]; 4 h", "value": "1990 ± 120", "unit": "ng/mL"},
      {"measurement": "plasma concentration of OXA", "setting": "[1]; 6 h", "value": "1500 ± 700", "unit": "ng/mL"},
      {"measurement": "plasma concentration of OXA", "setting": "[1]; 8 h", "value": "640 ± 110", "unit": "ng/mL"},
      {"measurement": "CL", "setting": "[1]; plasma, n=3", "value": "5.53 ± 1.5", "unit": "mL/min/kg"},
      {"measurement": "CLz", "setting": "[1]; plasma, n=3", "value": "5.85 ± 0.217", "unit": "mL/min/kg"},
      {"measurement": "K10", "setting": "[1]; plasma, n=3", "value": "1.319 ± 0.250", "unit": "h⁻¹"},
      {"measurement": "K12", "setting": "[1]; plasma, n=3", "value": "5.632 ± 0.360", "unit": "h⁻¹"},
      {"measurement": "K21", "setting": "[1]; plasma, n=3", "value": "0.828 ± 0.070", "unit": "h⁻¹"},
      {"measurement": "MRT(0-t)", "setting": "[1]; plasma, n=3", "value": "2.535 ± 0.520", "unit": "H"},
      {"measurement": "MRT(0-∞)", "setting": "[1]; plasma, n=3", "value": "4.319 ± 0.130", "unit": "H"},
      {"measurement": "T1/2z", "setting": "[1]; plasma, n=3", "value": "4.995 ± 0.360", "unit": "H"},
      {"measurement": "Tmax", "setting": "[1]; plasma, n=3", "value": "0.250 ± 0.015", "unit": "H"},
      {"measurement": "t1/2α", "setting": "[1]; plasma, n=3", "value": "0.215 ± 0.077", "unit": "H"},
      {"measurement": "t1/2β (elimination half-life)", "setting": "[1]; plasma, n=3", "value": "3.214 ± 0.420", "unit": "H"},
      {"measurement": "OXA concentration in heart", "setting": "[2]; 0.5 h", "value": "8.59 ± 0.06", "unit": "µg/g"},
      {"measurement": "OXA concentration in kidneys", "setting": "[2]; 0.5 h", "value": "8.73 ± 0.45", "unit": "µg/g"},
      {"measurement": "OXA concentration in liver", "setting": "[2]; 0.5 h", "value": "14.00 ± 0.30", "unit": "µg/g"},
      {"measurement": "OXA concentration in lungs", "setting": "[2]; 0.5 h", "value": "4.60 ± 0.13", "unit": "µg/g"},
      {"measurement": "OXA concentration in spleen", "setting": "[2]; 0.5 h", "value": "14.27 ± 0.44", "unit": "µg/g"},
      {"measurement": "OXA concentration in heart", "setting": "[2]; 1 h", "value": "10.27 ± 0.44", "unit": "µg/g"},
      {"measurement": "OXA concentration in kidneys", "setting": "[2]; 1 h", "value": "4.02 ± 0.61", "unit": "µg/g"},
      {"measurement": "OXA concentration in liver", "setting": "[2]; 1 h", "value": "12.49 ± 0.56", "unit": "µg/g"},
      {"measurement": "OXA concentration in lungs", "setting": "[2]; 1 h", "value": "3.70 ± 0.22", "unit": "µg/g"},
      {"measurement": "OXA concentration in spleen", "setting": "[2]; 1 h", "value": "13.40 ± 0.80", "unit": "µg/g"},
      {"measurement": "OXA concentration in heart", "setting": "[2]; 2 h", "value": "6.79 ± 0.40", "unit": "µg/g"},
      {"measurement": "OXA concentration in kidneys", "setting": "[2]; 2 h", "value": "2.85 ± 0.27", "unit": "µg/g"},
      {"measurement": "OXA concentration in liver", "setting": "[2]; 2 h", "value": "12.50 ± 0.58", "unit": "µg/g"},
      {"measurement": "OXA concentration in lungs", "setting": "[2]; 2 h", "value": "4.35 ± 0.63", "unit": "µg/g"},
      {"measurement": "OXA concentration in spleen", "setting": "[2]; 2 h", "value": "13.21 ± 0.22", "unit": "µg/g"},
      {"measurement": "OXA concentration in heart", "setting": "[2]; 4 h", "value": "5.55 ± 0.45", "unit": "µg/g"},
      {"measurement": "OXA concentration in kidneys", "setting": "[2]; 4 h", "value": "2.36 ± 0.70", "unit": "µg/g"},
      {"measurement": "OXA concentration in liver", "setting": "[2]; 4 h", "value": "10.91 ± 1.56", "unit": "µg/g"},
      {"measurement": "OXA concentration in lungs", "setting": "[2]; 4 h", "value": "4.98 ± 0.18", "unit": "µg/g"},
      {"measurement": "OXA concentration in spleen", "setting": "[2]; 4 h", "value": "10.35 ± 1.53", "unit": "µg/g"},
      {"measurement": "OXA concentration in heart", "setting": "[2]; 6 h", "value": "4.22 ± 0.14", "unit": "µg/g"},
      {"measurement": "OXA concentration in kidneys", "setting": "[2]; 6 h", "value": "2.84 ± 0.25", "unit": "µg/g"},
      {"measurement": "OXA concentration in liver", "setting": "[2]; 6 h", "value": "8.87 ± 0.40", "unit": "µg/g"},
      {"measurement": "OXA concentration in lungs", "setting": "[2]; 6 h", "value": "4.54 ± 0.90", "unit": "µg/g"},
      {"measurement": "OXA concentration in spleen", "setting": "[2]; 6 h", "value": "10.56 ± 0.56", "unit": "µg/g"},
      {"measurement": "OXA concentration in heart", "setting": "[2]; 8 h", "value": "3.26 ± 0.34", "unit": "µg/g"},
      {"measurement": "OXA concentration in kidneys", "setting": "[2]; 8 h", "value": "2.65 ± 0.12", "unit": "µg/g"},
      {"measurement": "OXA concentration in liver", "setting": "[2]; 8 h", "value": "7.06 ± 0.44", "unit": "µg/g"},
      {"measurement": "OXA concentration in lungs", "setting": "[2]; 8 h", "value": "3.94 ± 0.12", "unit": "µg/g"},
      {"measurement": "OXA concentration in spleen", "setting": "[2]; 8 h", "value": "4.81 ± 0.33", "unit": "µg/g"},
      {"measurement": "AUC(0-t), heart", "setting": "[2]; n=3", "value": "48.080 ± 1.690", "unit": "µg·h/g"},
      {"measurement": "AUC(0-t), kidneys", "setting": "[2]; n=3", "value": "27.380 ± 1.870", "unit": "µg·h/g"},
      {"measurement": "AUC(0-t), liver", "setting": "[2]; n=3", "value": "87.870 ± 1.360", "unit": "µg·h/g"},
      {"measurement": "AUC(0-t), lungs", "setting": "[2]; n=3", "value": "34.130 ± 1.960", "unit": "µg·h/g"},
      {"measurement": "AUC(0-t), spleen", "setting": "[2]; n=3", "value": "118.170 ± 4.560", "unit": "µg·h/g"},
      {"measurement": "AUC(0-∞), heart", "setting": "[2]; n=3", "value": "68.591 ± 5.210", "unit": "µg·h/g"},
      {"measurement": "AUC(0-∞), kidneys", "setting": "[2]; n=3", "value": "69.442 ± 5.640", "unit": "µg·h/g"},
      {"measurement": "AUC(0-∞), liver", "setting": "[2]; n=3", "value": "161.538 ± 3.960", "unit": "µg·h/g"},
      {"measurement": "AUC(0-∞), lungs", "setting": "[2]; n=3", "value": "106.955 ± 9.140", "unit": "µg·h/g"},
      {"measurement": "AUC(0-∞), spleen", "setting": "[2]; n=3", "value": "128.580 ± 9.360", "unit": "µg·h/g"},
      {"measurement": "MRT, heart", "setting": "[2]; n=3", "value": "5.574 ± 0.980", "unit": "h"},
      {"measurement": "MRT, kidneys", "setting": "[2]; n=3", "value": "16.594 ± 2.220", "unit": "h"},
      {"measurement": "MRT, liver", "setting": "[2]; n=3", "value": "9.330 ± 1.020", "unit": "h"},
      {"measurement": "MRT, lungs", "setting": "[2]; n=3", "value": "17.707 ± 1.990", "unit": "h"},
      {"measurement": "MRT, spleen", "setting": "[2]; n=3", "value": "5.990 ± 0.230", "unit": "h"}
    ]}
  ]
}
